# Source: the array DNA melting data of Ke et al. (doi:10.1101/2024.01.08.574731)
# Tests used:
# [1] = folding enthalpy; higher = less favourable; fluorescence melt of hairpins on a sequencing array, two-state fit; details: sodium 0.088 M
# Summary of the method: (§1)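 Melting temperature and folding enthalpy were derived from bootstrapped two-state fits. The fitted temperatures were raised by 9.35 °C to agree with UV melts, and four replicates were combined by inverse variance. The underlying data were Cy3 fluorescence images of library hairpins, with annealed Cy3 and quencher oligos, on a sequenced MiSeq flow cell in 50 mM Na-HEPES pH 8.0, 25 mM NaCl, taken in 2.5 °C steps up to 60 °C, normalised to pre-quench Cy3 and to control constructs.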
# [2] = melting temperature; fluorescence melt of hairpins on a sequencing array, two-state fit, raised by 9.35 °C to match UV melts; details: sodium 0.088 M
# Summary of the method: as §1
sequence,measurement,setting,value
GTTGTTGAAAAACAAC ((((((....)))))),folding enthalpy,[1],-38.2 kcal/mol
same,Tm,[2],51.9 °C
GCTGTGAAAACAGC (((((....))))),folding enthalpy,[1],-30.2 kcal/mol
same,Tm,[2],63.3 °C
GATCGCGAAAGCGAATC ((((((....))).))),folding enthalpy,[1],-14 kcal/mol
same,Tm,[2],52.5 °C
GCGTCTTCGAAAGAACGC (((..(((....)))))),folding enthalpy,[1],-26 kcal/mol
same,Tm,[2],46.6 °C
GCACCCGAAAGGGCGTGC ((((((....)))..))),folding enthalpy,[1],-29.6 kcal/mol
same,Tm,[2],51.2 °C
GGCCTTGGAAACAAGGTC (.(((((....))))).),folding enthalpy,[1],-34.4 kcal/mol
same,Tm,[2],55.7 °C
GTTCCTCGAAAGAGTAAC (((.(((....))).))),folding enthalpy,[1],-27.6 kcal/mol
same,Tm,[2],34.1 °C
GAAGCCGAAAGGCTGTTC ((((((....)))..))),folding enthalpy,[1],-10.4 kcal/mol
same,Tm,[2],47.4 °C
GATCATCGGGATGATC ((((((....)))))),folding enthalpy,[1],-44 kcal/mol
same,Tm,[2],53.5 °C
GTACTACGAAAGTATAC (((.(((....)))))),folding enthalpy,[1],-15.3 kcal/mol
same,Tm,[2],27.9 °C
GCAGAGCGAAAGCCCAGC ((.(.((....)).).)),folding enthalpy,[1],-12.2 kcal/mol
same,Tm,[2],33 °C
GCTCAGCGAAAGCTTGGC ((..(((....)))..)),folding enthalpy,[1],-18.8 kcal/mol
same,Tm,[2],39.7 °C
GTGGCTGGAAACAGTCAC (((.(((....))).))),folding enthalpy,[1],-36.9 kcal/mol
same,Tm,[2],55.1 °C
GTATTTCGAAAGAACTAC (((.(((....))).))),folding enthalpy,[1],-19.2 kcal/mol
same,Tm,[2],31.7 °C
GCGACGCGAAAGCATCGC ((((.((....)).)))),folding enthalpy,[1],-43.2 kcal/mol
same,Tm,[2],66.9 °C
GATCGATTGCTCGATC ((((((....)))))),folding enthalpy,[1],-31.9 kcal/mol
same,Tm,[2],51.2 °C
GATCCCGTTCGGGATC ((((((....)))))),folding enthalpy,[1],-43.2 kcal/mol
same,Tm,[2],67.8 °C
GACTTGGGAAACCAGGTC (((.(((....))).))),folding enthalpy,[1],-37 kcal/mol
same,Tm,[2],46.4 °C
GGAGTGGGAAACCACTCC (((((((....))))))),folding enthalpy,[1],-38.6 kcal/mol
same,Tm,[2],68.2 °C
GCTCATGGAAACATGAGC (((((((....))))))),folding enthalpy,[1],-33 kcal/mol
same,Tm,[2],67.6 °C
GTTCGGGGAAACCCGGAC ((.((((....)))).)),folding enthalpy,[1],-42.2 kcal/mol
same,Tm,[2],54.9 °C
GCGGGCGGCCGC ((((....)))),folding enthalpy,[1],-42 kcal/mol
same,Tm,[2],59.1 °C
GCACCGGGAAACCAGCGC ((.(.((....)).).)),folding enthalpy,[1],-20.7 kcal/mol
same,Tm,[2],37.4 °C
GATCAACTGGTTGATC ((((((....)))))),folding enthalpy,[1],-39.8 kcal/mol
same,Tm,[2],55.2 °C
GCCACGCGAAAGCGAAGC ((..(((....)))..)),folding enthalpy,[1],-11.2 kcal/mol
same,Tm,[2],43.4 °C
GACGATGGAAACATCATC ((.((((....)))).)),folding enthalpy,[1],-18.4 kcal/mol
same,Tm,[2],33.4 °C
GACATTCCGAAAGGAGTC (((..(((....)))))),folding enthalpy,[1],-12.3 kcal/mol
same,Tm,[2],28.6 °C
GCGAAGCGAAAGCCTAGC ((.(.((....)).).)),folding enthalpy,[1],-7.6 kcal/mol
same,Tm,[2],40.2 °C
GACACCGAAAGGTGAGTC ((((((....)))..))),folding enthalpy,[1],-9.36 kcal/mol
same,Tm,[2],37.3 °C
GATCTGACGTCAGATC ((((((....)))))),folding enthalpy,[1],-42.6 kcal/mol
same,Tm,[2],55.5 °C
GTAGCCGAAAGGCGGTAC ((((((....)))..))),folding enthalpy,[1],-9.4 kcal/mol
same,Tm,[2],41.2 °C
GATCTGAATCCAGATC ((((((....)))))),folding enthalpy,[1],-37.8 kcal/mol
same,Tm,[2],46 °C
GATCCAGGAAACTGGATC (((((((....))))))),folding enthalpy,[1],-38.1 kcal/mol
same,Tm,[2],60.9 °C
GAAAAGGCGAAAGCCTTC (((..(((....)))))),folding enthalpy,[1],-9.06 kcal/mol
same,Tm,[2],38.9 °C
GATCCCACCGGGATC ((((((...)))))),folding enthalpy,[1],-28.9 kcal/mol
same,Tm,[2],66.7 °C
GTCAGCCGAAAGGCAGAC (((.(((....))).))),folding enthalpy,[1],-24.4 kcal/mol
same,Tm,[2],61.9 °C
GATCTGTTGCAGATC ((((((...)))))),folding enthalpy,[1],-36.5 kcal/mol
same,Tm,[2],48.7 °C
GGAGCCGAAAGGCATTCC ((((((....)))..))),folding enthalpy,[1],-10.3 kcal/mol
same,Tm,[2],33.1 °C
GCGGCTCGAAAGAGCGC (((.(((....)))))),folding enthalpy,[1],-20.1 kcal/mol
same,Tm,[2],68.8 °C
GGCCAAGGAAACTTGACC ((.((((....)))).)),folding enthalpy,[1],-30.3 kcal/mol
same,Tm,[2],43.1 °C
GGTAATACGAAAGTAACC (((..(((....)))))),folding enthalpy,[1],-9.63 kcal/mol
same,Tm,[2],22.7 °C
GATGCTGGAAACGGTATC (((.(.(....).).))),folding enthalpy,[1],-22.8 kcal/mol
same,Tm,[2],31.2 °C
GGCGTAACGAAAGTTGCC (((..(((....)))))),folding enthalpy,[1],-25.3 kcal/mol
same,Tm,[2],48.9 °C
GTGTTCGAAAGAAACCAC ((((((....)))..))),folding enthalpy,[1],-10.4 kcal/mol
same,Tm,[2],27.4 °C
ACACGGAAACGTGT (((((....))))),folding enthalpy,[1],-24 kcal/mol
same,Tm,[2],55.1 °C
GCGGTGGGAAACCACTGC ((.((((....)))).)),folding enthalpy,[1],-38.9 kcal/mol
same,Tm,[2],60.4 °C
GTGGCTGGAAACAGCTAC ((.((((....)))).)),folding enthalpy,[1],-29.3 kcal/mol
same,Tm,[2],53.9 °C
GTCACCCGAAAGGGAGAC (((.(((....))).))),folding enthalpy,[1],-33.6 kcal/mol
same,Tm,[2],57.2 °C
GAAAGCGGAAACGTTTTC ((((.((....)).)))),folding enthalpy,[1],-30.5 kcal/mol
same,Tm,[2],42.4 °C
GACCCCGAAAGGGAGTC ((((((....))).))),folding enthalpy,[1],-23 kcal/mol
same,Tm,[2],56.5 °C
GAATATGGAAACATATCC (.(((((....))))).),folding enthalpy,[1],-13.6 kcal/mol
same,Tm,[2],24.6 °C
GTATCACCGAAAGGTTAC (((..(((....)))))),folding enthalpy,[1],-8.26 kcal/mol
same,Tm,[2],25.8 °C
GATCTCAGGAGAGATC ((((((....)))))),folding enthalpy,[1],-34.7 kcal/mol
same,Tm,[2],50.8 °C
GTCACCGAAAGGTACGAC ((((((....)))..))),folding enthalpy,[1],-18 kcal/mol
same,Tm,[2],41.2 °C
GACCCAGGAAACCAGGTC ((((..(....)..)))),folding enthalpy,[1],-24.3 kcal/mol
same,Tm,[2],34 °C
GCAAGCGGAAACGCCTGC (((.(((....))).))),folding enthalpy,[1],-17.1 kcal/mol
same,Tm,[2],54.2 °C
GTGCTAGGAAACTAGCGC (.(((((....))))).),folding enthalpy,[1],-39.6 kcal/mol
same,Tm,[2],53.5 °C
GCATGCGAAAGCACTTGC ((((((....)))..))),folding enthalpy,[1],-15.4 kcal/mol
same,Tm,[2],37.7 °C
GGTGCCGAAAGGCGTACC ((((((....)))..))),folding enthalpy,[1],-15.5 kcal/mol
same,Tm,[2],48.5 °C
GCATGGCGAAAGCTAAGC ((.(.((....)).).)),folding enthalpy,[1],-12.6 kcal/mol
same,Tm,[2],38.4 °C
GGATATGGAAACGTATCC (((((.(....).))))),folding enthalpy,[1],-35.5 kcal/mol
same,Tm,[2],43.4 °C
GACGTAGCGAAAGCTGTC (((..(((....)))))),folding enthalpy,[1],-17.7 kcal/mol
same,Tm,[2],47.1 °C
GGAAGACGAAAGTCTCC (((.(((....)))))),folding enthalpy,[1],-20.9 kcal/mol
same,Tm,[2],52.3 °C
GGTGGGCGAAAGCCACC (((.(((....)))))),folding enthalpy,[1],-21.3 kcal/mol
same,Tm,[2],66.1 °C
GCAACGCGAAAGCATGGC ((.(.((....)).).)),folding enthalpy,[1],-13.1 kcal/mol
same,Tm,[2],33.8 °C
GATGACCCGAAAGGGATC (((..(((....)))))),folding enthalpy,[1],-11.7 kcal/mol
same,Tm,[2],33.2 °C
GGTAATCGAAAGATAACC (((.(((....))).))),folding enthalpy,[1],-26.3 kcal/mol
same,Tm,[2],41.7 °C
GATCCTAACCAGGATC ((((((....)))))),folding enthalpy,[1],-32.3 kcal/mol
same,Tm,[2],52 °C
GAGAGTGAAAACTCTC ((((((....)))))),folding enthalpy,[1],-32.1 kcal/mol
same,Tm,[2],53.9 °C
